Laboratory results from ChEMBL document CHEMBL3616464, “One-pot synthesis of podophyllotoxin-thiourea congeners by employing NH₂SO₃H/NaI: Anticancer activity, DNA topoisomerase-II inhibition, and apoptosis inducing agents” (Bioorg Med Chem Lett, 2015).
Activity calls are given as the source filed them. The calls are words filed in the database; no cut-off is given here.

What was measured:
DU-145 [1] = assay: Induction of apoptosis in human DU145 cells assessed as late apoptotic cells at 125 nM after 48 hrs using Annexin-V and propidium iodide staining (reference value: 9.32%); format: functional
A549 = assay: Cytotoxicity against human A549 cells after 48 hrs by MTT assay; format: functional, cell-based; details: A549, 48 h
DU-145 [2] = assay: Induction of apoptosis in human DU145 cells assessed as chromatin condensation at 125 to 500 nM after 48 hrs by phase-contrast microscopic analysis; format: functional, cell-based
Procedure, shortened: (§1)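 DU-145 cells treated with 125, 250 or 500 nM for 48 h. Morphology (chromatin condensation, nuclear fragmentation, membrane blebbing, apoptotic bodies) examined under phase-contrast light microscope and compared with untreated control.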

DU-145 [3] = assay: Induction of apoptosis in human DU145 cells assessed as dead cells at 125 nM after 48 hrs using Annexin-V and propidium iodide staining (reference value: 3.28%); format: functional
DU-145 [4] = assay: Cell cycle arrest in human DU145 cells assessed as accumulation at G0/G1 phase at 125 nM after 48 hrs by propidium iodide staining (reference value: 43.5%); format: functional
[5] = molecular target: DNA topoisomerase 2-alpha (Homo sapiens) (UniProt P11388); assay: Inhibition of topoisomerase-2 (unknown origin) using kDNA assessed as increase of catenated kDNA level at 50 to 100 uM after 10 mins using ethidium bromide staining by agarose gel electrophoresis
Chain of DNA topoisomerase 2-alpha (Homo sapiens) (P11388 whole entry): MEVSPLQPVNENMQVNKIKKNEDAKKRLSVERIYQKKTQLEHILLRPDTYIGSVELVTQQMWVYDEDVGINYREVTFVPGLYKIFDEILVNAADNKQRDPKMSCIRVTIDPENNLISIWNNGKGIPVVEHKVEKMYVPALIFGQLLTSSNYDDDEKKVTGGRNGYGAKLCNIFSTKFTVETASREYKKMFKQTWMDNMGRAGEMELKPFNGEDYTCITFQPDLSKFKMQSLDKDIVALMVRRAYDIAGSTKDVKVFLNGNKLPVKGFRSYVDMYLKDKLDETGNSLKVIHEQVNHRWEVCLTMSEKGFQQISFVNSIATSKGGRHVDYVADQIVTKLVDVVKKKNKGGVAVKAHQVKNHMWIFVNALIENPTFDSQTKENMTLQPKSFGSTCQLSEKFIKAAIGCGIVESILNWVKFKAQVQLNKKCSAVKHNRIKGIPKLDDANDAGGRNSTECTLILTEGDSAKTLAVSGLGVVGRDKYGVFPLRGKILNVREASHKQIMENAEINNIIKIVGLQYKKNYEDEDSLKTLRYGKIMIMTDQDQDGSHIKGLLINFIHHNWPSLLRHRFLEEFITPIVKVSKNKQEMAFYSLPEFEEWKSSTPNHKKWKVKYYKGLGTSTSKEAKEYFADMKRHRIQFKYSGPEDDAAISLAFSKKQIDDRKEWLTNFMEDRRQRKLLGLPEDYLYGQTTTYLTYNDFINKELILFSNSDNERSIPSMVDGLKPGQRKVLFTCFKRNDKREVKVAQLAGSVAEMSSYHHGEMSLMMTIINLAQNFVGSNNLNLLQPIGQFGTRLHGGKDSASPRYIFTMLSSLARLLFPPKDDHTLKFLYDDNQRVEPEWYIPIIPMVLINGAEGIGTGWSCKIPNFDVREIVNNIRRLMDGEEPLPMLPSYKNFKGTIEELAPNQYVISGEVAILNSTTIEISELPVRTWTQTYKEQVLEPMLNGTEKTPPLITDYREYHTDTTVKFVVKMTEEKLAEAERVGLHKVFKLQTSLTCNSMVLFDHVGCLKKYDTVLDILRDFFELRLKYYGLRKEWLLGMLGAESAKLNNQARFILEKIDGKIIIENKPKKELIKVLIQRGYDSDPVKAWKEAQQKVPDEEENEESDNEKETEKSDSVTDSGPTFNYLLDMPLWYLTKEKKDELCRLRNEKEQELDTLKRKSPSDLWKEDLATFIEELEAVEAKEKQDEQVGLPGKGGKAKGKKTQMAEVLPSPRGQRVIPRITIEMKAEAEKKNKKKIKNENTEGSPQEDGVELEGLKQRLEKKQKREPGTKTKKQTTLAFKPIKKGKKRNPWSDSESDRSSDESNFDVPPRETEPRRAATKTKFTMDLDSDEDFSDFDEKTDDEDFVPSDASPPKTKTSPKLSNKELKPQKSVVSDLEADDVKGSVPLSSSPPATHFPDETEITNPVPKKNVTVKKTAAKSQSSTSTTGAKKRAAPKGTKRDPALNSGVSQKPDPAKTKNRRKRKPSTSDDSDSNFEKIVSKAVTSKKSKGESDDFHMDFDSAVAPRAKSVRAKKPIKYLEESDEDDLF
Procedure, shortened: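 Topoisomerase II drug screening kit, with catenated DNA incubated with topoisomerase II (5 units) and test agent at 50 or 100 µM. Etoposide at 100 µM serves as standard. Products resolved on gel: catenated DNA is retained in the wells, and nicked/relaxed circular and linear forms are distinguished.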

DU-145 [6] = assay: Cytotoxicity against human DU145 cells after 48 hrs by MTT assay; format: functional, cell-based; details: DU-145, 48 h
DU-145 [7] = assay: Induction of apoptosis in human DU145 cells assessed as cell membrane blebbing at 125 nM after 48 hrs using acridine orange and ethidium bromide staining by fluorescence microscopic analysis; format: functional, cell-based
Procedure, shortened: (§2)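 DU-145 cells treated with 125, 250 or 500 nM for 48 h, then stained with acridine orange/ethidium bromide. Nuclear and chromatin morphology scored by fluorescence microscopy. Live cells appear green and late apoptotic nuclei red with EB. Untreated cells serve as control.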

DU-145 [8] = assay: Induction of apoptosis in human DU145 cells assessed as horseshoe-shaped cells at 125 nM after 48 hrs using acridine orange and ethidium bromide staining by fluorescence microscopic analysis; format: functional, cell-based; procedure, shortened: as §2
DU-145 [9] = assay: Induction of apoptosis in human DU145 cells assessed as live cells at 250 nM after 48 hrs using Annexin-V and propidium iodide staining (reference value: 86%); format: functional
DU-145 [10] = assay: Cell cycle arrest in human DU145 cells assessed as accumulation at S phase at 250 nM after 48 hrs by propidium iodide staining (reference value: 9.1%); format: functional
DU-145 [11] = assay: Cell cycle arrest in human DU145 cells assessed as accumulation at G0/G1 phase at 250 nM after 48 hrs by propidium iodide staining (reference value: 43.5%); format: functional
DU-145 [12] = assay: Induction of apoptosis in human DU145 cells assessed as dead cells at 250 nM after 48 hrs using Annexin-V and propidium iodide staining (reference value: 3.28%); format: functional
DU-145 [13] = assay: Cell cycle arrest in human DU145 cells assessed as accumulation at S phase at 500 nM after 48 hrs by propidium iodide staining (reference value: 9.1%); format: functional
DU-145 [14] = assay: Induction of apoptosis in human DU145 cells assessed as cell membrane blebbing at 125 to 500 nM after 48 hrs by phase-contrast microscopic analysis; format: functional, cell-based; procedure, shortened: as §1
DU-145 [15] = assay: Induction of apoptosis in human DU145 cells assessed as nuclear fragmentation at 125 to 500 nM after 48 hrs by phase-contrast microscopic analysis; format: functional, cell-based; procedure, shortened: as §1
DU-145 [16] = assay: Induction of apoptosis in human DU145 cells assessed as dead cells at 500 nM after 48 hrs using Annexin-V and propidium iodide staining (reference value: 3.28%); format: functional
DU-145 [17] = assay: Induction of apoptosis in human DU145 cells assessed as early apoptotic cells at 250 nM after 48 hrs using Annexin-V and propidium iodide staining (reference value: 1.40%); format: functional
DU-145 [18] = assay: Induction of apoptosis in human DU145 cells assessed as early apoptotic cells at 500 nM after 48 hrs using Annexin-V and propidium iodide staining (reference value: 1.40%); format: functional
MDA-MB-231 = assay: Cytotoxicity against human MDA-MB-231 cells after 48 hrs by MTT assay; format: functional, cell-based; details: MDA-MB-231, 48 h
DU-145 [19] = assay: Cell cycle arrest in human DU145 cells assessed as accumulation at G2/M phase at 125 nM after 48 hrs by propidium iodide staining (reference value: 22.5%); format: functional
DU-145 [20] = assay: Induction of apoptosis in human DU145 cells assessed as late apoptotic cells at 250 nM after 48 hrs using Annexin-V and propidium iodide staining (reference value: 9.32%); format: functional
DU-145 [21] = assay: Induction of apoptosis in human DU145 cells assessed as late apoptotic cells at 500 nM after 48 hrs using acridine orange and ethidium bromide staining by fluorescence microscopic analysis; format: functional, cell-based; procedure, shortened: as §2
DU-145 [22] = assay: Induction of apoptosis in human DU145 cells assessed as destructive fragmentation of nuclei at 250 nM after 48 hrs using acridine orange and ethidium bromide staining by fluorescence microscopic analysis; format: functional, cell-based; procedure, shortened: as §2
DU-145 [23] = assay: Cell cycle arrest in human DU145 cells assessed as accumulation at G0/G1 phase at 500 nM after 48 hrs by propidium iodide staining (reference value: 43.5%); format: functional
DU-145 [24] = assay: Induction of apoptosis in human DU145 cells assessed as late apoptotic cells at 500 nM after 48 hrs by phase-contrast microscopic analysis; format: functional, cell-based; procedure, shortened: as §1
DU-145 [25] = assay: Induction of apoptosis in human DU145 cells assessed as chromatin condensation at 125 nM after 48 hrs using acridine orange and ethidium bromide staining by fluorescence microscopic analysis; format: functional, cell-based; procedure, shortened: as §2
DU-145 [26] = assay: Induction of apoptosis in human DU145 cells assessed as live cells at 125 nM after 48 hrs using Annexin-V and propidium iodide staining (reference value: 86%); format: functional
[27] = Cytotoxicity against human RWPE1 cells after 48 hrs by MTT assay; format: cell-based; details: RWPE-1, 48 h
DU-145 [28] = assay: Induction of apoptosis in human DU145 cells assessed as reduction of cell population at 500 nM after 48 hrs by phase-contrast microscopic analysis; format: functional, cell-based; procedure, shortened: as §1
DU-145 [29] = assay: Induction of apoptosis in human DU145 cells assessed as irregular distribution of chromatin at 250 nM after 48 hrs using acridine orange and ethidium bromide staining by fluorescence microscopic analysis; format: functional, cell-based; procedure, shortened: as §2
DU-145 [30] = assay: Induction of apoptosis in human DU145 cells assessed as live cells at 500 nM after 48 hrs using Annexin-V and propidium iodide staining (reference value: 86%); format: functional
[31] = Therapeutic index, ratio of IC50 for human RWPE1 cells to IC50 for human LNCAP cells; format: cell-based; details: RWPE1 cells versus LNCAP cells, read-out: Ratio IC50
Procedure, shortened: (§3)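 Selectivity expressed as the fold by which the IC50 in normal prostate epithelial RWPE-1 cells exceeds the IC50 in the prostate cancer line (DU-145 or LNCaP).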

DU-145 [32] = assay: Induction of apoptosis in human DU145 cells assessed as late apoptotic cells at 500 nM after 48 hrs using Annexin-V and propidium iodide staining (reference value: 9.32%); format: functional
DU-145 [33] = assay: Cell cycle arrest in human DU145 cells assessed as accumulation at S phase at 125 nM after 48 hrs by propidium iodide staining (reference value: 9.1%); format: functional
DU-145 [34] = assay: Induction of apoptosis in human DU145 cells assessed as early apoptotic cells at 125 nM after 48 hrs using Annexin-V and propidium iodide staining (reference value: 1.40%); format: functional
DU-145 [35] = assay: Cell cycle arrest in human DU145 cells assessed as accumulation at G2/M phase at 250 nM after 48 hrs by propidium iodide staining (reference value: 22.5%); format: functional
[36] = Cytotoxicity against human HGC cells after 48 hrs by MTT assay; format: functional, cell-based
DU-145 [37] = assay: Cell cycle arrest in human DU145 cells assessed as accumulation at G2/M phase at 500 nM after 48 hrs by propidium iodide staining (reference value: 22.5%); format: functional
LNCaP = assay: Cytotoxicity against human LNCAP cells after 48 hrs by MTT assay; format: functional, cell-based
[38] = Therapeutic index, ratio of IC50 for human RWPE1 cells to IC50 for human DU145 cells; format: cell-based; details: RWPE1 cells versus DU145 cells, read-out: Ratio IC50; procedure, shortened: as §3
DU-145 [39] = assay: Induction of apoptosis in human DU145 cells assessed as formation of apoptotic bodies at 125 to 500 nM after 48 hrs by phase-contrast microscopic analysis; format: functional, cell-based; procedure, shortened: as §1
DU-145 [40] = assay: Induction of apoptosis in human DU145 cells assessed as condensed chromatin at 500 nM after 48 hrs using acridine orange and ethidium bromide staining by fluorescence microscopic analysis; format: functional, cell-based; procedure, shortened: as §2

## COc1ccc(NC(=S)N[C@@H]2c3cc4c(cc3[C@@H](c3cc(OC)c(OC)c(OC)c3)[C@H]3C(=O)OC[C@@H]32)OCO4)cc1
DU-145 [1]
  Activity: 16.75%
A549
  IC50: 37.6 µM
DU-145 [2]
  Activity: Active
DU-145 [3]
  Activity: 3.38%
DU-145 [4]
  Activity: 33.5%
[5]
  inhibition: Active
DU-145 [6]
  IC50: 0.5 µM
DU-145 [7]
  Activity: Active
DU-145 [8]
  Activity: Active
DU-145 [9]
  Activity: 59.8%
DU-145 [10]
  Activity: 30.8%
DU-145 [11]
  Activity: 28.4%
DU-145 [12]
  Activity: 2.3%
DU-145 [13]
  Activity: 14.8%
DU-145 [14]
  Activity: Active
DU-145 [15]
  Activity: Active
DU-145 [16]
  Activity: 1.07%
DU-145 [17]
  Activity: 15.35%
DU-145 [18]
  Activity: 44.38%
MDA-MB-231
  IC50: 18 µM
DU-145 [19]
  Activity: 27.9%
DU-145 [20]
  Activity: 22.55%
DU-145 [21]
  Activity: Active
DU-145 [22]
  Activity: Active
DU-145 [23]
  Activity: 27.8%
DU-145 [24]
  Activity: Active
DU-145 [25]
  Activity: Active
DU-145 [26]
  Activity: 74.57%
[27]
  IC50: 40.9 µM
DU-145 [28]
  Activity: Active
DU-145 [29]
  Activity: Active
DU-145 [30]
  Activity: 27.87%
[31]
  selectivity ratio: 2.3
DU-145 [32]
  Activity: 26.68%
DU-145 [33]
  Activity: 19.5%
DU-145 [34]
  Activity: 5.31%
DU-145 [35]
  Activity: 26.3%
[36]
  IC50: 3.85 µM
DU-145 [37]
  Activity: 41.7%
LNCaP
  IC50: 17.6 µM
[38]
  selectivity ratio: 81.7
DU-145 [39]
  Activity: Active
DU-145 [40]
  Activity: Active
